Screening results from PubChem BioAssay.
RAM network inh: blocks the yeast RAM network. hit rate 1.8% among 190,000. S. cerevisiae dse1pr::URA3 reporter, 5-FOA growth OD615, 2 d; analog-sensitive cbk1-as2 kinase mutant strain. inhibition, % at 50 µM. AID 868;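 active = inhibition above a set limit, 3 SD over mean compound inhibition, cut at about 8.4% in these data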;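 note: 0% = DMSO-only wells with no growth and 100% = 10 µM 1-NA-PP1 full growth; inhibition rescues growth on 5-FOA so higher OD means more RAM inhibition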
Yeast life ext: yeast lifespan extension | S. cerevisiae growth with nicotinamide, OD615; deaD strain in restrictive glucose medium | inhibition of the nicotinamide effect, % at 10 µM | hit rate 0.68% among 130,000 | AID 775;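 active = inhibition above a set limit, placed 3 SD over the median of all compounds, cut at about 26% in these data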;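 note: 0% = nicotinamide-treated wells and 100% = cells grown without nicotinamide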
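Assay system: engineered S. cerevisiae DeaD replicative-lifespan strain, galactose-grown log-phase cells; Buffer or medium: CSMM-D glucose medium, restrictive; Probe or stimulus: nicotinamide 1.5 mM; Compound: single dose 10 µM compound, 0.25% DMSO; Schedule: 4 h preincubation then 48 h treatment at 30 °C; Technique: OD615 measurement.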
BB579 growth dn: yeast BB579 growth reduction in restrictive medium; inhibition, % at 10 µM; S. cerevisiae BB579 growth, OD615, 48 h; hit rate 0.51% among 140,000; AID 804;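 active = inhibition above a set limit, 3 SD over the mean compound inhibition, cut at about 44% in these data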
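Test system: DeaD yeast strain BB579 / Buffer or medium: restrictive glucose-based CSMM-D medium / Doses: single 10 µM dose / Schedule: 4 h cell preincubation, 48 h compound exposure, 30 °C humidified / Technique: culture absorbance at 615 nm / Controls: amphotericin B positive control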
SDO1 yeast rescue: sdo1-depleted yeast growth rescue | AID 817 | z-score at 10 µM | hit rate 0.21% among 140,000 | S. cerevisiae sdo1-depleted JHY4D growth rescue, OD600 30 h; stronger effect = higher value; pdr5 snq2 efflux-pump mutant strain;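 active = z-score above 3 at both the 24 hr and the 30 hr optical density reads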;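 note: z-score against mean and SD of all compound wells on the same plate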
Measles CPE: protection of cells from measles virus | Measles virus-infected cells, CPE protection, absorbance | protection (pct of control), % at 4 µM | hit rate 1.5% among 140,000 | AID 841; in the data active = protection mostly above about 24%, no sharp cut-off; inactive = mostly below about 26%
RAM 5-FOA: RAM network inhibition, efflux-deficient strain | shares compounds with RAM network inh | S. cerevisiae efflux-deficient reporter strain, 5-FOA growth OD615, 2 days | max inhibition, % | 1,200 tested, under 10 active | AID 1305; call rule not given here;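 note: plate controls were vehicle for no effect and reference inhibitor for full effect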
* marks the source's active call; other numbers are inactive results; . = no result given; [ ] = dose if it differs, or a comment. Shown are actives, neighbours in structure and some others; about 3.8% of the full set was active somewhere.

SMILES | RAM network inh | Yeast life ext | BB579 growth dn | SDO1 yeast rescue | Measles CPE | RAM 5-FOA
Nc1ccc2c(c1)Nc1ccccc1CC2 | 0.5 | . | . | . | . | .
Clc1ccc(-c2csc(N3CCC(c4ccccc4)C3)n2)cc1 (stereo not given) | 13.5* | -7.9 | -36.5 | 0.81 | 2.2 | 6.6
COc1ccc(-c2ccc(-c3noc(-c4cccc(OC)c4)n3)c(OC)n2)cc1 | 14.7* | -17.2 | -23.4 | -1.77 | 5.1 | 3.0
O=C(c1cccc(F)c1)N1CCC(c2nc3ccccc3s2)CC1 | 1.2 | . | . | . | . | .
CCOC(=O)c1cc(C(C)C)sc1NC(=O)COC(=O)CCS(=O)(=O)c1ccccc1 | 12.8* | 3.3 | -28.6 | -0.27 | 3.0 | 2.2
FC(F)Oc1ccc(NC(=S)NCC2COc3ccccc3O2)cc1 (stereo not given) | 0.7 | 1.8 | -22.0 | -0.3 | 8.8 | .
COC(=O)c1ccc(CSc2nc(-c3ccco3)cc(C(F)(F)F)n2)o1 | 17.8* | -16.4 | -36.2 | -1.18 | 5.8 | 2.4
Cc1ccc(-c2nc3ccccc3[nH]2)cc1NC(=O)/C=C/c1ccco1 | 0.4 | -2.5 | -27.1 | -0.95 | 13.3 | .
CC(=O)c1ccc(OCc2ccc(Oc3c(Cl)cccc3[N+](=O)[O-])cc2)cc1 | 12.6* | 5.3 | -13.5 | 0.3 | 22.4 | 1.3
Cc1ccc(N=c2oc3cc(O)ccc3cc2C(N)=O)cc1 | 27.2* | -1.8 | -59.4 | -1.77 | 5.0 | 0.9
O=C(CN1C2=NCCCN2c2ccccc21)c1ccc(Cl)cc1Cl | 3.3 | -3.1 | 10.4 | 0.95 | 3.3 | .
CC(C)=CCc1c2c(c3occ(-c4ccc(O)cc4)c(=O)c3c1O)C=CC(C)(C)O2 | 16.7* | . | . | . | . | 4.5
COc1ccc2cc(C(=O)Nc3ccc(S(N)(=O)=O)cc3)sc(=O)c2c1OC | 4.5 | . | . | . | . | .
CC1(C)CC(N(Cc2cccs2)C(=O)c2ccco2)CCO1 (stereo not given) | 0.0 | -7.5 | -10.8 | -0.26 | 1.7 | .
CCCCC(=O)Nc1cccc(-c2csc(-c3ccccc3)n2)c1 | 18.5* | 0.7 | -50.2 | -1.03 | 17.9 | 3.7
COc1ccc(NC(=O)C23CC4CC(C2)CC(c2ccccc2)(C4)C3)c(OC)c1 | 12.6* | -0.4 | -24.8 | -0.79 | 2.8 | 4.2
COc1cc(CNC(=O)c2cccc(COc3ccc(Cl)cc3)c2)cc(OC)c1 | 11.9* | -1.8 | -24.1 | -1.05 | 14.4 | 2.1
COc1ccc(CCNC(=O)COC(=O)c2ccc(N3CCCC3=O)cc2)cc1 | -0.4 | . | . | . | . | .
COc1cc2c(cc1NC(=O)CSc1ccc(C)cc1)oc1ccccc12 | 4.3 | -1.2 | -63.3 | 0 | 4.4 | .
CC(C)(C)c1csc(NC(=O)Cn2cnc3ccccc3c2=O)n1 | 5.6 | -11.7 | -31.7 | -2.88 | 4.6 | .
Cc1ccccc1-c1nnc(SCCOc2ccc3c(C)cc(=O)oc3c2)o1 | 1.7 | -10.8 | -26.3 | -0.2 | 4.8 | .
CCN1CC(CN(C)Cc2cn(-c3cccc(C)c3)nc2-c2cccc(F)c2)CC1=O (stereo not given) | 1.1 | . | . | . | . | .
CCOC(=O)c1sc(NC(=O)CSc2nnc(-c3ccc(OC)cc3)n2CCOC)nc1C | 12.4* | -3.3 | -38.6 | 1.44 | 28.4 | 1.5
CC(=O)Nc1ccc(S(=O)(=O)Nc2nc3ccccc3nc2Nc2ccc3ccccc3c2)cc1 | 15.9* | 1.6 | -22.5 | -1.13 | 47.8 | 2.6
Cc1ccccc1Oc1ccc(-c2nc(N)nc(N)n2)cc1 | 12.3* | -31.4 | 1.8 | -1.52 | 14.7 | 1.6
SMILES | RAM network inh | Yeast life ext | BB579 growth dn | SDO1 yeast rescue | Measles CPE | RAM 5-FOA
O=C(CN1CCN(C(=O)c2ccco2)CC1)Nc1ccccc1-c1ccccc1 | -0.9 | -17.8 | -23.7 | -0.56 | 10.4 | .
C=CCn1c(SCC(=O)/C(C#N)=C(\C)N)nc2sc(CC)cc2c1=O | 12.8* | -2.6 | -31.1 | 0.19[8.5 µM] | 2.4 | 7.8
COc1ccc(OC2C(=O)N(Cc3ccc4c(c3)OCO4)C2c2cccs2)cc1 (stereo not given) | 13.2* | 7.8 | -35.8 | -1.14 | 9.8 | 2.9
O=C(/C=C/c1ccc(-c2ccccc2[N+](=O)[O-])o1)c1ccccc1 | 15.8* | -5.7 | -32.7 | -0.86 | 21.0 | 3.9
CC(=O)Nc1ccc(OCC(O)Cn2c3ccccc3c3ccccc32)c(C)c1 (stereo not given) | 7.0 | -3.3 | -51.9 | -2.48 | 23.2 | .
C=CCO/N=C(/C)c1c(O)c(CC)c(-c2ccccc2)n(-c2ccccc2)c1=O | 12.6* | . | -28.8 | -0.79 | 7.2 | 1.7
COC(=O)c1sc(NC(=O)c2cccc([N+](=O)[O-])c2)c(C(N)=O)c1C | 3.5 | 1.7 | -32.1 | 0.7 | 17.2 | .
CCN(CC)S(=O)(=O)c1cccc(-c2nnc(SCCOc3ccc(Cl)cc3)o2)c1 | 15.9* | 2.5 | -24.6 | -0.35 | 5.8 | 3.1
Cc1ccc(S(=O)(=O)Cn2nnnc2CN(Cc2ccco2)Cc2cccs2)cc1 | 11.8* | 1.6 | -49.2 | -0.71 | 7.1 | 1.8
CCC(C)NC(=O)c1ccccc1NC(=O)c1ccc(CSc2ccccc2)cc1 (stereo not given) | 20.1* | 5.7 | -61.4 | -1.53 | 1.2 | 5.6
Cc1nnc(SCC(=O)NC2CCCCC2C)s1 (stereo not given) | 0.4 | . | . | . | . | .
Cc1nn(Cc2ccccc2Cl)c(C)c1NC(=O)CCCn1nc([N+](=O)[O-])c(Cl)c1C | 4.8 | 4.2 | -33.4 | 0.35 | 25.2 | .
CSC1=N/C(=C\c2ccccc2F)C(=O)S1 | 5.5 | 8.5 | -62.8 | -0.11 | 4.0 | .
COc1ccc(CCNC(=O)c2ccc(Cl)c(S(=O)(=O)N(C)c3ccccc3)c2)cc1 | 17.0* | 4.6 | -30.8 | -0.6 | 21.4 | 2.9
CCOC(=O)C1(CCOc2ccccc2)CCN(C(=O)c2ccc(-n3cccn3)cc2)CC1 | 18.7* | . | . | . | . | 1.2
CS(=O)(=O)N(Cc1ccc(C(=O)NCCSCc2ccco2)cc1)c1ccccc1 | 11.7* | 21.6 | -67.3 | -0.49 | 3.4 | 2.4
O=C(Cc1cccs1)N1CCN(c2nc(-c3ccc(Cl)cc3)cs2)CC1 | 14.5* | 2.5 | -66.1 | -1.09 | 2.4 | 1.1
Cc1cc(C)n(C(=O)CN2C(=O)c3ccccc3C2=O)n1 | 3.6 | -13.0 | -48.2 | 0.39 | 6.7 | .
Cc1ccc(CN2CCSc3ccc(C(=O)NCc4ccco4)cc32)cc1 | 13.5* | . | . | . | . | 2.4
O=C(CNC(=O)c1cc2ccccc2o1)NCc1cccs1 | 1.9 | -8.0 | -24.8 | -0.01 | 6.0 | .
CNCC(C)COc1ccccc1OCc1ccccc1 (stereo not given) | 19.7* | 0.9 | -16.6 | 0.57 | 9.9 | 1.5
Fc1ccc(N2CCN(c3nc(-c4ccco4)cc(C(F)(F)F)n3)CC2)cc1 | 14.3* | -7.1 | -44.2 | -0.87 | 4.1 | 3.8
COc1ccccc1OCCNS(=O)(=O)c1ccc2oc3ccccc3c2c1 | 14.6* | 3.4 | -9.6 | 0.01 | 13.1 | 4.9
FC(F)(F)c1cccc(Oc2ccc3c(C(F)(F)F)cc(C(F)(F)F)nc3n2)c1 | 6.3 | -2.2 | -10.0 | 0.86 | 8.7 | .
